Results as given in article PMC12316622 (EJNMMI Research, 2025).
Where a name gives a salt, the structure may show the parent alone.

Tests used:
[1] = system: GRPR mRNA in PC-3 xenografts; assay: Ex-vivo GRPR mRNA expression in PC-3 xenografts; parameters: species or system NMRI-Foxn1 nu/nu mice; conditions: PC-3 xenografts after third cycle of DTX 5 mg/kg; RT-qPCR
In short: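 PC-3 xenografts came from male nude mice given taxane 5 mg/kg or placebo (polysorbate-80 1:1 in 5% glucose) weekly for 3 weeks, N = 4. After the final SPECT/CT scan, each tumor was halved. One half was processed for GRPR mRNA by RT-qPCR and compared with placebo.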

PC-3 cells = assay: IC50 determination, SRB cell density assay, PC-3; assay type: cell-based; conditions: Homo sapiens
In short: (§1)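 Cells were seeded in 96-well plates (PC-3 at 3 × 10³, T47D at 5 × 10³) and left overnight. They were exposed 72 h at 37 °C to increasing test compound concentrations with DMSO vehicle, washed, then regrown 48 h in fresh medium. Readout was by SRB: TCA fixation overnight, 0.5% SRB for 20 min, acetic acid washes, dye dissolved in 10 mM Tris, OD at 560 nm. Density was taken relative to untreated cells (100%). Runs were in triplicate, and IC50 came from a four-parameter nonlinear fit.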

T47D cells [2] = assay: IC50 determination, SRB cell density assay, T47D; assay type: cell-based; conditions: Homo sapiens
In short: as §1

[3] = system: GRPR mRNA in T47D xenografts; assay: Ex-vivo GRPR mRNA expression in T47D xenografts; parameters: species or system NMRI-Foxn1 nu/nu mice; conditions: T47D tumors from DXR-treated animals (5 mg/kg, 2 cycles); RT-qPCR
In short: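 T47D xenografts came from estradiol-supplemented female nude mice given anthracycline 5 mg/kg or placebo weekly for 2 weeks. After the last SPECT/CT scan, each tumor was halved. One half was used for GRPR mRNA by RT-qPCR against placebo.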

T47D cells [4] = assay: Sensitivity to GRPR-mediated radionuclide therapy, T47D; assay type: cell-based, human; conditions: 50 MBq, 1 h, SRB after 6 days
In short: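 T47D cells were pretreated 72 h with anthracycline or vehicle (0.4% DMSO), then regrown 24 h. Next, 3 × 10⁶ cells were seeded in T25 flasks and the following day exposed 1 h at 37 °C to 50 MBq/ml ¹⁷⁷Lu-labelled GRPR tracer, [¹⁷⁷Lu]Lu-DTPA (specificity control) or medium. Cells were scraped and re-seeded at 4 × 10³ per well, grown 6 days, then read by SRB. Density was taken versus medium-treated cells within each pretreatment group, from three independent experiments in triplicate.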

| SMILES | GRPR mRNA levels in xenografts versus placebo [1] | IC50 (PC-3 cells) [nM] | IC50 (T47D cells [2]) [nM] | GRPR mRNA expression in xenografts versus placebo [3] | Cell density relative to medium-treated cells (T47D cells [4]; DXR-pretreated T47D cells) | Cell density relative to medium-treated cells (T47D cells [4]; vehicle and DXR pretreated T47D cells) |
| --- | --- | --- | --- | --- | --- | --- |
| CC(=O)O[C@@]12CO[C@@H]1C[C@H](O)[C@@]1(C)C(=O)[C@H](O)C3=C(C)[C@@H](OC(=O)[C@H](O)[C@@H](NC(=O)OC(C)(C)C)c4ccccc4)C[C@@](O)([C@@H](OC(=O)c4ccccc4)[C@H]21)C3(C)C [DTX, anhydrous docetaxel] | similar | 14.1 ± 3.72 | 0.94 ± 0.39 |  |  |  |
| COc1cccc2c1C(=O)c1c(O)c3c(c(O)c1C2=O)C[C@@](O)(C(=O)CO)C[C@@H]3O[C@H]1C[C@H](N)[C@H](O)[C@H](C)O1 [DXR, doxorubicin hydrochloride] |  |  | 22.3 ± 7.04 | increased GRPR mRNA expression |  |  |
| O=C([O-])CN(CCN(CC(=O)[O-])CC(=O)[O-])CCN(CC(=O)[O-])CC(=O)[O-].[177Lu+3] [[^177Lu]Lu-DTPA] |  |  |  |  | slightly higher compared to the other conditions | no effect was observed |
